# Measured values from ChEMBL document CHEMBL4028848, “Discovery of N-{4-[5-(4-Fluorophenyl)-3-methyl-2-methylsulfanyl-3H-imidazol-4-yl]-pyridin-2-yl}-acetamide (CBS-3595), a Dual p38α MAPK/PDE-4 Inhibitor with Activity against TNFα-Related Diseases” (J Med Chem, 2017).
# Where “and” joins values, the source holds several entries; their conditions need not be identical. Equal entries are not always repeated. Calls of active or inactive are those of the source. The rule behind the calls is not given here.
# Columns and labels:
# [1] = Apparent permeability in human Caco2 cells at 10 uM; format: ADME, cell-based; conditions: Caco-2
# Rattus norvegicus [2] = experiment: Antiarthritic activity in Lewis rat assessed as collagen oligomeric matrix protein level in serum at 1 mg/kg, po qd administered for 10 days (Rbv = 0.17 +/- 0.02 U/l); format: functional
# Summary of the method: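 Collagen-induced arthritis in male Lewis rats (5–6 per group). Groups received vehicle, dexamethasone 1 mg/kg, test item 50 mg/kg once daily, or 25 mg/kg twice daily for 10 days. Body weight, arthritic score and paw volume were monitored, and serum COMP was measured at the end.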
# [3] = target: Mitogen-activated protein kinase 14 (Homo sapiens, UniProt Q16539); experiment: Inhibition of p38alpha MAPK (unknown origin)
# Sequence of Mitogen-activated protein kinase 14 (Q16539 whole entry): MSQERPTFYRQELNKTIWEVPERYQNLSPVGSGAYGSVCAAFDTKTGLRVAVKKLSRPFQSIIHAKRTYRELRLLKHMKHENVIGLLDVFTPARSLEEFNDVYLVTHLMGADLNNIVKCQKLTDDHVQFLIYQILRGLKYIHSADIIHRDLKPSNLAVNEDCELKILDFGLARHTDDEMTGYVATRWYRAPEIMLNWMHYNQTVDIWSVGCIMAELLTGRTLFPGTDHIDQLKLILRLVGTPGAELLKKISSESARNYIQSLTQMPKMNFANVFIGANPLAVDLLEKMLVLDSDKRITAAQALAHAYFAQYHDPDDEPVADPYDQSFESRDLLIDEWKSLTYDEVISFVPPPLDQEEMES
# Rattus norvegicus [4] = experiment: In vivo inhibition of P38 MAPKalpha in Lewis rat assessed as decrease in LPS-stimulated TNFalpha level in serum at 10 mg/kg, po pretreated for 1 hr followed by LPS addition measured after 1.5 hrs post dose relative to control; format: functional
# Summary of the method: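 Lewis rats, n = 8/group: females dosed orally at 10 mg/kg at −1, −3 or −5 h relative to LPS challenge, plus one male group dosed at −1 h. Male and female vehicle controls were given at −1 h. Serum TNFα was measured after LPS and compared with vehicle.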
# Rattus norvegicus [5] = experiment: In vivo inhibition of P38 MAPKalpha in Lewis rat assessed as decrease in LPS-stimulated TNFalpha level in serum at 30 mg/kg pretreated for 3 hrs followed by LPS addition measured after 1.5 hrs post dose; format: functional, organism-based
# Rattus norvegicus [6] = experiment: In vivo inhibition of P38 MAPKalpha in Lewis rat assessed as decrease in LPS-stimulated TNFalpha level in serum at 30 mg/kg pretreated for 1 hrs followed by LPS addition measured after 1.5 hrs post dose; format: functional, organism-based
# Homo sapiens = species on record: Homo sapiens; experiment: Inhibition of PDE4 in LPS-stimulated human whole blood assessed as decrease in leukotriene B4 level in plasma
# Rattus norvegicus [7] = experiment: In vivo inhibition of P38 MAPKalpha in Sprague-Dawley rat assessed as decrease in LPS-stimulated TNFalpha level in serum at 3 mg/kg, po pretreated for 1 hr followed by LPS addition measured after 2 hrs relative to control; format: functional
# [8] = Drug level in cynomolgus monkey liver microsomes treated with CBS-3595 at 10 to 100 uM; format: ADME, Macaca fascicularis, microsome
# Summary of the method: (§1)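 Test compound incubated at 10, 30 and 100 μM with liver microsomes from rat, Cynomolgus monkey or human, and metabolites monitored.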
# Liver [9] = experiment: Drug level in human liver microsomes treated with CBS-3595 at 10 to 100 uM; format: ADME, microsome; summary of the method: as §1
# Liver [10] = experiment: Drug level in rat liver microsomes treated with CBS-3595 at 10 to 100 uM; format: ADME, microsome; summary of the method: as §1
# [11] = target: Mitogen-activated protein kinase 8 (Homo sapiens) (UniProt P45983); experiment: Inhibition of human recombinant full length N-terminal His6 tagged JNK1 expressed in Sf21 cells at 10 uM relative to control
# Sequence of Mitogen-activated protein kinase 8 (Homo sapiens) (P45983 whole entry): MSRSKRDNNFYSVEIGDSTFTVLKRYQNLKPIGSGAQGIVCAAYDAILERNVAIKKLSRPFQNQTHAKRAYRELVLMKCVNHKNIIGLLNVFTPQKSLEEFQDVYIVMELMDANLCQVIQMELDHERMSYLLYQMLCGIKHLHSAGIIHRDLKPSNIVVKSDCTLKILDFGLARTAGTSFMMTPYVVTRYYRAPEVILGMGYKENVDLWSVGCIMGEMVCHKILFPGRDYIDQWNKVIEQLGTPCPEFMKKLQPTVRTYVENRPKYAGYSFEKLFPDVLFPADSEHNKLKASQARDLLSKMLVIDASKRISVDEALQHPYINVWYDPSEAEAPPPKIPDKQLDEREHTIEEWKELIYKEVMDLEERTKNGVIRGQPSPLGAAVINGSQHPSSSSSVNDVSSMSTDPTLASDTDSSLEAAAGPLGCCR
# Rattus norvegicus [12] = experiment: Toxicity in Wistar rat assessed as effect on composition of blood cells at 100 to 2500 mg/kg, po administered for 48 hrs followed by administration of 300 mg/kg, bid for 7 days starting 8 hrs interval between first and second dose measured after 7 days; format: organism-based; conditions: in vivo, 168 h
# Summary of the method: (§2)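 Wistar rats, maximum-tolerated-dose estimate in two steps. Step one: single oral doses of 100 (n = 1), 500 (n = 1) and 2500 mg/kg (n = 3), with clinical signs watched for 48 h. Step two: 300 mg/kg (n = 5) twice daily for 7 days, second dose 8 h after the first. After 7 days, body weight gain, blood cell number and composition, liver enzymes, and macroscopic liver and spleen were recorded.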
# Rattus norvegicus [13] = experiment: Toxicity in Wistar rat assessed as effect on microscopic appearance of spleen at 100 to 2500 mg/kg, po administered for 48 hrs followed by administration of 300 mg/kg, bid for 7 days starting 8 hrs interval between first and second dose measured after 7 days; format: organism-based; conditions: in vivo, 168 h
# Rattus norvegicus [14] = experiment: Toxicity in Wistar rat assessed as effect on number of blood cells at 100 to 2500 mg/kg, po administered for 48 hrs followed by administration of 300 mg/kg, bid for 7 days starting 8 hrs interval between first and second dose measured after 7 days; format: organism-based; conditions: in vivo, 168 h; summary of the method: as §2
# [15] = AUC (0 to t) in Wistar rat at 30 mg/kg, po administered as single dose via gavage by LC-MS/MS analysis; format: ADME, organism-based; conditions: in vivo
# Summary of the method: (§3)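 Male and female Wistar rats received a single oral gavage of 30 mg/kg. Parameters are given as the mean of the two sexes.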
# CYP1A2 = CYP1A2 (Homo sapiens, UniProt P05177); experiment: Inhibition of CYP1A2 (unknown origin) at 10 uM by fluorimetric assay relative to control; format: ADME
# Sequence of CYP1A2 (P05177 whole entry): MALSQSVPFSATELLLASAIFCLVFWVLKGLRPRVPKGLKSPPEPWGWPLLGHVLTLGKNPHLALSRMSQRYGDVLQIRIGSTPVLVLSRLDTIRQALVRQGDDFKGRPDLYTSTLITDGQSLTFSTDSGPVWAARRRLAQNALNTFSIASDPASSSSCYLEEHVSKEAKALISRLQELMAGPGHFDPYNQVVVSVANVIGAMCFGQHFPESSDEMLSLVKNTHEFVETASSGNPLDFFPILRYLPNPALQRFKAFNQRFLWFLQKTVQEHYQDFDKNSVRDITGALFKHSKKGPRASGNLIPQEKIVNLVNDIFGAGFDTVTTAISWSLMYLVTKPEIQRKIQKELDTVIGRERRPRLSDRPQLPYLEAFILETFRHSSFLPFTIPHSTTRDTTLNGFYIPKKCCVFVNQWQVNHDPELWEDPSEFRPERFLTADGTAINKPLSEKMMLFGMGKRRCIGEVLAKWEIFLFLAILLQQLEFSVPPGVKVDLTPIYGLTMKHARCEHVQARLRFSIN
# Summary of the method: (§4)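 CYP1A2, CYP2C9, CYP2C19, CYP3A4 and CYP2D6 were tested as a panel for cytochrome P450 interaction.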
# [16] = Cmax in Wistar rat at 30 mg/kg, po administered as single dose via gavage by LC-MS/MS analysis; format: ADME, organism-based; design: dose 30 mg/kg, route oral; conditions: in vivo; summary of the method: as §3
# Rattus norvegicus [17] = experiment: Toxicity in Wistar rat assessed as effect on microscopic appearance of liver at 100 to 2500 mg/kg, po administered for 48 hrs followed by administration of 300 mg/kg, bid for 7 days starting 8 hrs interval between first and second dose measured after 7 days; format: organism-based; conditions: in vivo, 168 h
# Mus musculus [18] = experiment: Antiarthritic activity in DBA/1 mouse assessed as decrease in collagen-induced arthritic score at 50 mg/kg, bid administered on day 22 post second injection of type 2 collagen; format: functional, organism-based
# Summary of the method: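 Collagen-induced arthritis in male DBA/1 mice. Dosing at 50 mg/kg b.i.d. began on day 22, one day after the second (boost) injection of type II collagen.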
# [19] = target: Mitogen-activated protein kinase 10 (Homo sapiens) (UniProt P53779); experiment: Inhibition of human recombinant full length N-terminal His6 tagged JNK3 expressed in Sf21 cells at 10 uM relative to control
# Sequence of Mitogen-activated protein kinase 10 (Homo sapiens) (P53779 whole entry): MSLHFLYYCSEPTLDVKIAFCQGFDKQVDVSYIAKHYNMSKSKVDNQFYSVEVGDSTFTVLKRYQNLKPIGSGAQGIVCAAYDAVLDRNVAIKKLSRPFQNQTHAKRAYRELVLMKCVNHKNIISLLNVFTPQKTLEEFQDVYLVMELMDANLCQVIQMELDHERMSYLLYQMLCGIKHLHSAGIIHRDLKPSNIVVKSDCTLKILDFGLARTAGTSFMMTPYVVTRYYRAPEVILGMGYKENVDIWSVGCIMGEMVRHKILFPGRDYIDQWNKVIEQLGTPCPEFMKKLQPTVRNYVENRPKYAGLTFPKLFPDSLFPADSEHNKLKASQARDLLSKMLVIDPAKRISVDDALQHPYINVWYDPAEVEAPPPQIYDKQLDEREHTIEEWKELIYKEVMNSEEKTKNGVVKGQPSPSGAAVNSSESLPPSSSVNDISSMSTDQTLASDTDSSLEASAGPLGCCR
# [20] = Half life in Wistar rat at 30 mg/kg, po administered as single dose via gavage by LC-MS/MS analysis; format: ADME, organism-based; conditions: in vivo
# Summary of the method: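 Single oral gavage dose of 30 mg/kg given to male and female Wistar rats. PK parameters are reported as the mean of males and females.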
# CYP2C9 = CYP2C9 (Homo sapiens, UniProt P11712); experiment: Inhibition of CYP2C9 (unknown origin) at 10 uM by fluorimetric assay relative to control; format: ADME; summary of the method: as §4
# Sequence of CYP2C9 (P11712 whole entry): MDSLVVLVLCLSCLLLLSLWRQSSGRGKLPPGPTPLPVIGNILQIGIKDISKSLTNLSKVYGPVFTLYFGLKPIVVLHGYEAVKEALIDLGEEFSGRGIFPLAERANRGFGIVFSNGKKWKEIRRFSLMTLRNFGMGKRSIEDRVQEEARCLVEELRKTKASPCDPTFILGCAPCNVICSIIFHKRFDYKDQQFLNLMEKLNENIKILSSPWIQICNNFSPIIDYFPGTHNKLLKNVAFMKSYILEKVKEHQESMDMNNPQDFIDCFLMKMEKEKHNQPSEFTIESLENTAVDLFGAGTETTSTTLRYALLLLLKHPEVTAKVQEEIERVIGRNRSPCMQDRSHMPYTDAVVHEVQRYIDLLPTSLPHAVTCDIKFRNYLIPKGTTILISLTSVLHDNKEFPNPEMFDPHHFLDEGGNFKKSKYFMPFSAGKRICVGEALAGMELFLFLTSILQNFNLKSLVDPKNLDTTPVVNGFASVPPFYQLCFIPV
# Rattus norvegicus [21] = experiment: Toxicity in Wistar rat assessed as change in body weight at 100 to 2500 mg/kg, po administered for 48 hrs followed by administration of 300 mg/kg, bid for 7 days starting 8 hrs interval between first and second dose measured after 7 days; format: organism-based; conditions: in vivo, 168 h; summary of the method: as §2
# CYP2D6 = CYP2D6 (Homo sapiens, UniProt P10635); experiment: Inhibition of CYP2D6 (unknown origin) at 10 uM by fluorimetric assay relative to control; format: ADME; summary of the method: as §4
# Sequence of CYP2D6 (P10635 whole entry): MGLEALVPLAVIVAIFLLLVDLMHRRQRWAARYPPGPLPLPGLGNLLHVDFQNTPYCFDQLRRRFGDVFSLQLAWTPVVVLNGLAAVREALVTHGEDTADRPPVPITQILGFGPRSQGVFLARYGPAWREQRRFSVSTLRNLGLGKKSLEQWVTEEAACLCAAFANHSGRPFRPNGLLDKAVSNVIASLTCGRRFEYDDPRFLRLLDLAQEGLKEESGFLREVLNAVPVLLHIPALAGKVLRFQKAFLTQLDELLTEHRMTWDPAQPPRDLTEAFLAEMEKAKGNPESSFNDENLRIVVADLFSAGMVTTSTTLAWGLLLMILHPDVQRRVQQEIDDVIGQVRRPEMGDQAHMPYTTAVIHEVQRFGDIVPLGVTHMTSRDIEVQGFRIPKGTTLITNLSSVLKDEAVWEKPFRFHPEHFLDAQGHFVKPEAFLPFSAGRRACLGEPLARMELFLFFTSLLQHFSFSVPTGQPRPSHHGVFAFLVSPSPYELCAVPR
# [22] = target: Mitogen-activated protein kinase 9 (Homo sapiens) (UniProt P45984); experiment: Inhibition of human recombinant full length N-terminal His6 tagged JNK2 expressed in Sf21 cells at 10 uM relative to control
# Sequence of Mitogen-activated protein kinase 9 (Homo sapiens) (P45984 whole entry, looked up): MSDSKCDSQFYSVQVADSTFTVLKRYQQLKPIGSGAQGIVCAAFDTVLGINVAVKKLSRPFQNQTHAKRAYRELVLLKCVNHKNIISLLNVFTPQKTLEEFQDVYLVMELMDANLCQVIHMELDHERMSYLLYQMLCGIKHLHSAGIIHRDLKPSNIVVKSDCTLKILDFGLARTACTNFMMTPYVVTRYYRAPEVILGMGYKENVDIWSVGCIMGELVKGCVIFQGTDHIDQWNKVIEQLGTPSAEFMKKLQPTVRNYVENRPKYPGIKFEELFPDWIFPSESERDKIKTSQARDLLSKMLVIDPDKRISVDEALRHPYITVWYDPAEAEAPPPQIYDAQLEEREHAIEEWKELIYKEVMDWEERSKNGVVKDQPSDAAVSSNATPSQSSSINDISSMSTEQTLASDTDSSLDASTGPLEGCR
# Rattus norvegicus [23] = experiment: Toxicity in Wistar rat assessed as effect on liver enzyme at 100 to 2500 mg/kg, po administered for 48 hrs followed by administration of 300 mg/kg, bid for 7 days starting 8 hrs interval between first and second dose measured after 7 days; format: organism-based; conditions: in vivo, 168 h; summary of the method: as §2
# [24] = target: Mitogen-activated protein kinase 11 (Homo sapiens) (UniProt Q15759); experiment: Inhibition of p38beta (unknown origin) at 10 uM relative to control
# Sequence of Mitogen-activated protein kinase 11 (Homo sapiens) (Q15759 whole entry): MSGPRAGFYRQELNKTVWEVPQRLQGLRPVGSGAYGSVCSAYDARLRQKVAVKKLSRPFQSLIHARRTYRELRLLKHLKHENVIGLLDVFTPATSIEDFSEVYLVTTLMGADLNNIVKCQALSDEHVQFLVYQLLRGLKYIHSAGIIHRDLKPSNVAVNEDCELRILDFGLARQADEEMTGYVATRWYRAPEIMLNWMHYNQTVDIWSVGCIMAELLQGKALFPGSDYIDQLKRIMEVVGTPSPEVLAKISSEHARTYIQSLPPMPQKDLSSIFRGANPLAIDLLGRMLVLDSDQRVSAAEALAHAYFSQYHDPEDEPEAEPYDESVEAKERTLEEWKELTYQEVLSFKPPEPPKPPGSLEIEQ
# CYP2C19 = CYP2C19 (Homo sapiens, UniProt P33261); experiment: Inhibition of CYP2C19 (unknown origin) at 10 uM by fluorimetric assay relative to control; format: ADME; summary of the method: as §4
# Sequence of CYP2C19 (P33261 whole entry): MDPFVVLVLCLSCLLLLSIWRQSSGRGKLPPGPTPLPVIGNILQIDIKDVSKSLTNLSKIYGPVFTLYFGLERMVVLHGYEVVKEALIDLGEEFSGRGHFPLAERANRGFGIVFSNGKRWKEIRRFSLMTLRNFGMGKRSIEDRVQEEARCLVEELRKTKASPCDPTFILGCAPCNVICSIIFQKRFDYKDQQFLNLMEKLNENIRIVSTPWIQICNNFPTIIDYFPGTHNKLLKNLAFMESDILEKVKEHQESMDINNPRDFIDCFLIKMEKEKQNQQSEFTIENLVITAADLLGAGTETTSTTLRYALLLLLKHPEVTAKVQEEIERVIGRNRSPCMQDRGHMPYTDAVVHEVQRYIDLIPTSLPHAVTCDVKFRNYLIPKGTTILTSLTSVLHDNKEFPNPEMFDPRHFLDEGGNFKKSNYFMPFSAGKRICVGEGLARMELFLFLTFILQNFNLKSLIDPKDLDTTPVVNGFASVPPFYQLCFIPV
# [25] = Tmax in Wistar rat at 30 mg/kg, po administered as single dose via gavage by LC-MS/MS analysis; format: ADME, organism-based; conditions: in vivo
# Summary of the method: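 Male and female Wistar rats each received a single 30 mg/kg oral gavage dose. Tmax is the mean of males and females.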
# Mus musculus [26] = experiment: Toxicity in DBA/1 mouse model of collagen-induced arthritis at 50 mg/kg, bid administered on day 22 post second injection of type 2 collagen; format: organism-based; conditions: in vivo
# Summary of the method: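 Male DBA/1 mice with collagen-induced arthritis were dosed at 50 mg/kg b.i.d. starting on day 22, 1 day after the type II collagen boost. Animals were monitored for signs of toxicity, including body weight loss relative to controls.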
# Mus musculus [27] = experiment: Protection against LPS/galactosamine-induced endotoxemia in Balb/c mouse assessed as inhibition of plasma TNFalpha level at 10 mg/kg, po pretreated for 1 hr followed by LPS/galactosamine addition measured after 90 mins relative to control; format: functional
# CYP3A4 = CYP3A4 (Homo sapiens, UniProt P08684); experiment: Inhibition of CYP3A4 (unknown origin) at 10 uM by fluorimetric assay relative to control; format: ADME; summary of the method: as §4
# Sequence of CYP3A4 (P08684 whole entry): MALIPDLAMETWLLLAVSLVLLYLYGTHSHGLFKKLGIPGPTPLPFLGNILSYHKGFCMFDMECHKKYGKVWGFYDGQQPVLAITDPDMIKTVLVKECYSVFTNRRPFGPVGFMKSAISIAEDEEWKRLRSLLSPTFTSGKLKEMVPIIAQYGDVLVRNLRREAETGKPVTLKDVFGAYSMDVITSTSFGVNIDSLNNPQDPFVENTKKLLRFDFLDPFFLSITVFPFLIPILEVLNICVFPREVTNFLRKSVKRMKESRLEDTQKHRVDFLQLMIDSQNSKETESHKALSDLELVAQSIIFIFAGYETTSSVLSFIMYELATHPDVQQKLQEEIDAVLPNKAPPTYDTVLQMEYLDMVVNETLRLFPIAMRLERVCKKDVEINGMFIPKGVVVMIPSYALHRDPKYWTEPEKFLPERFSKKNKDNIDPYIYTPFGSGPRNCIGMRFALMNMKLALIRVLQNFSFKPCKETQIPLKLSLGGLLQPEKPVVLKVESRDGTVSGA
smiles,measurement,setting,value
CC(C)NCC(O)COc1cccc2ccccc12 (stereo not drawn) [PROPRANOLOL],Papp at 10 µM,[1],71.1 ×10⁻⁶ cm/s
C[C@@H]1C[C@H]2[C@@H]3CCC4=CC(=O)C=C[C@]4(C)[C@@]3(F)[C@@H](O)C[C@]2(C)[C@@]1(O)C(=O)CO [DEXAMETHASONE],Activity,Rattus norvegicus [2],0.03 U/L
CC(=O)Nc1cc(-c2c(-c3ccc(F)cc3)nc([S@@+](C)[O-])n2C)ccn1,IC50,[3],129 nM
CCc1nc(-c2cccc(C)c2)c(-c2ccnc(NC(=O)c3ccccc3)c2)s1 [TAK-715],inhibition in vivo at 10 mg/kg,Rattus norvegicus [4],6%
C[S+]([O-])c1ccc(-c2nc(-c3ccc(F)cc3)c(-c3ccncc3)[nH]2)cc1 (stereo not drawn) [SB-203580],inhibition,Rattus norvegicus [5],Active
same,inhibition,Rattus norvegicus [6],Active
same,inhibition,Homo sapiens,inactive
same,inhibition in vivo at 3 mg/kg,Rattus norvegicus [7],37%
Cn1c(S(C)(=O)=O)nc(-c2ccc(F)cc2)c1-c1ccnc(N)c1,Drug metabolism,[8],Metabolite_Detected
same,Drug metabolism,Liver [9],Metabolite_Detected
same,Drug metabolism,Liver [10],Metabolite_Detected
CSc1nc(-c2ccc(F)cc2)c(-c2ccnc(Nc3ccccc3)c2)[nH]1,inhibition,[11],> 70%
same,Activity,Rattus norvegicus [12],Non-Toxic
same,Activity,Rattus norvegicus [13],Non-Toxic
same,Activity,Rattus norvegicus [14],Non-Toxic
same,AUC(0-t),[15],3710 ng·h/mL and 9.86 µM·h
same,inhibition at 10 µM,CYP1A2,72%
same,Cmax,[16],608 ng/mL and 1.61 µM
same,Activity,Rattus norvegicus [17],Non-Toxic
same,Activity,Mus musculus [18],Active
same,inhibition,[19],> 70%
same,half-life,[20],2.8 h
same,inhibition at 10 µM,CYP2C9,60%
same,Activity,Rattus norvegicus [21],Non-Toxic
same,inhibition at 10 µM,CYP2D6,74.5%
same,inhibition,[22],> 70%
same,Activity,Rattus norvegicus [23],Non-Toxic
same,inhibition,[24],> 70%
same,inhibition at 10 µM,CYP2C19,90%
same,Tmax,[25],2 h
same,Activity,Mus musculus [26],Non-Toxic
same,inhibition in vivo at 10 mg/kg,Mus musculus [27],60%
same,inhibition at 10 µM,CYP3A4,16.5%
